From ChEMBL document CHEMBL2069265, “Synthesis and biological evaluation of optically active conjugated γ- and δ-lactone derivatives” (2012)
In brackets after ≈: the same amount, converted by molar mass. Activity calls are given as the source filed them. The calls are words filed in the database; no cut-off is given here.

How the values were obtained:
[1] = system: Pseudomonas aeruginosa; test: Antibacterial activity against Pseudomonas aeruginosa ATCC 9027 at 10 to 100 mg/ml after 24 hrs by disc diffusion method; assay type: functional, organism-based
Summary of the method: (§1)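 Modified disc diffusion: LB agar plates seeded at 10^6 cells/mL; 6 mm filter discs soaked in 50 µL of compound at 10–100 mg/mL in DMSO or methanol, placed on plates, 37 °C for 24 h. Inhibition zone ≥7 mm scored susceptible. Solvent discs tested; positive controls gentamicine, streptomycine or nystatin discs at 10 mg/mL.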

[2] = system: Radical scavenging activity; test: Antioxidant activity assessed as DPPH radical scavenging activity at 11 uM; assay type: functional
Summary of the method: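 DPPH radical scavenging at 11 µM compound in methanol, absorbance at 517 nm; % scavenging calculated from control versus sample A517. Alpha tocopherol control; mean ± SD of three parallel measurements.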

[3] = system: Bacillus subtilis; test: Antibacterial activity against Bacillus subtilis ATCC 6633 at 10 to 100 mg/ml after 24 hrs by disc diffusion method; assay type: functional; summary of the method: as §1
[4] = system: Staphylococcus aureus; test: Antibacterial activity against Staphylococcus aureus ATCC 6538 at 10 to 100 mg/ml after 24 hrs by disc diffusion method; assay type: functional; summary of the method: as §1
[5] = system: Escherichia coli; test: Antibacterial activity against Escherichia coli ATCC 3509 after 24 hrs; assay type: functional
[6] = system: Candida albicans; test: Antifungal activity against Candida albicans ATCC 10231 after 24 hrs; assay type: functional
[7] = system: Pseudomonas aeruginosa; test: Antibacterial activity against Pseudomonas aeruginosa ATCC 9027 after 24 hrs; assay type: functional, organism-based
[8] = system: Bacillus subtilis; test: Antibacterial activity against Bacillus subtilis ATCC 6633 after 24 hrs; assay type: functional
[9] = system: Candida albicans; test: Antifungal activity against Candida albicans ATCC 10231 at 10 to 100 mg/ml after 24 hrs by disc diffusion method; assay type: functional; summary of the method: as §1
[10] = system: Escherichia coli; test: Antibacterial activity against Escherichia coli ATCC 3509 at 10 to 100 mg/ml after 24 hrs by disc diffusion method; assay type: functional; summary of the method: as §1
[11] = system: Staphylococcus aureus; test: Antibacterial activity against Staphylococcus aureus ATCC 6538 after 24 hrs; assay type: functional
[12] = Metal chelating activity of the compound assessed as ratio of Fe2+ concentration to compound concentration; assay type: functional
Summary of the method: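 Fe3+ reducing activity by modified ferrozine method; [Fe2+] calculated from extinction coefficient 27,900 M-1cm-1 of Fe(ferrozine)2+ complex, expressed as µM Fe2+ per µM compound. Means ± SD of three parallel measurements.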

[13] = system: Liver microsomes; test: Antioxidant activity in Wistar rat liver microsomes assessed as reduction of lipid peroxidase activity by TBA assay; assay type: functional; parameters: concentration or dose not given beside the values; conditions: Microsome
Summary of the method: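 TBA assay of lipid peroxidation in liver microsomes isolated from three Wistar rats, following Raj et al.; reduced lipid peroxidase activity taken as antioxidant activity, expressed as %.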

[14] = system: Radical scavenging activity; test: Antioxidant activity assessed as DPPH radical scavenging activity at 10 to 80 uM; assay type: functional
Summary of the method: (§2)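 DPPH radical scavenging per Blois; compounds 10–80 µM in methanol (some runs 10–200 µM, values reported at 80 µM). Absorbance at 517 nm; scavenging % = (A517 control − A517 sample)/A517 control × 100. Alpha tocopherol as control. Means ± SD of three parallel measurements.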

[15] = system: Radical scavenging activity; test: Antioxidant activity assessed as DPPH radical scavenging activity at 80 uM; assay type: functional; summary of the method: as §2
[16] = system: Radical scavenging activity; test: Antioxidant activity assessed as DPPH radical scavenging activity at 11 to 1000 uM; assay type: functional
Summary of the method: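 DPPH scavenging in methanol, read as loss of absorbance at 517 nm, value obtained over 1000–11 µM compound; % = (A517 control − A517 sample)/A517 control × 100. Alpha tocopherol control; three parallel measurements, means ± SD.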

MIC ([5]; ATCC 3509, 24 h) | MIC [6] | MIC [7] | MIC [8] | MIC [11] | MIC ([6]; ATCC 10231, 24 h) | MIC ([8]; ATCC 6633, 24 h) | MIC ([11]; ATCC 6538, 24 h) | MIC [5] | Compound | diameter of the inhibition zone (DIZ) [1] | Activity [2] | diameter of the inhibition zone (DIZ) [3] | diameter of the inhibition zone (DIZ) [4] | diameter of the inhibition zone (DIZ) [9] | diameter of the inhibition zone (DIZ) [10] | Ratio [12] | Activity [13] | Activity [14] | Activity [15] | Activity [16]
25 µg/mL (≈ 139 µM) | inactive | inactive | inactive | inactive | – | – | – | – | CC1=C[C@@H](c2cccs2)OC1=O | inactive | 50.6% | inactive | inactive | inactive | 9.5 mm | – | – | – | – | –
20 µg/mL (≈ 111 µM) | – | inactive | – | – | 25 µg/mL (≈ 139 µM) | 10 µg/mL (≈ 55.5 µM) | 30 µg/mL (≈ 166 µM) | – | O=C1C=CCC(c2cccs2)O1 (racemic) | inactive | – | 8.5 mm | 8.5 mm | 9 mm | 8.5 mm | – | – | – | – | –
30 µg/mL (≈ 166 µM) | – | inactive | – | – | 30 µg/mL (≈ 166 µM) | 20 µg/mL (≈ 111 µM) | 50 µg/mL (≈ 277 µM) | – | O=C1C=CC[C@@H](c2cccs2)O1 | inactive | – | 8.5 mm | 7 mm | 7 mm | 8.5 mm | 0 | inactive | 14% | – | –
– | inactive | inactive | inactive | inactive | – | – | – | inactive | O=C1C=CCC(c2ccco2)O1 (racemic) | inactive | – | inactive | inactive | inactive | inactive | 0 | 24.5% | – | 38.1% | –
– | – | inactive | inactive | inactive | 25 µg/mL (≈ 139 µM) | – | – | inactive | CC1=CC(c2cccs2)OC1=O (racemic) | inactive | 93.3% | inactive | inactive | 7.5 mm | inactive | – | – | – | – | –
25 µg/mL (≈ 129 µM) | – | inactive | – | – | 25 µg/mL (≈ 129 µM) | 25 µg/mL (≈ 129 µM) | 25 µg/mL (≈ 129 µM) | – | CC1=CC[C@H](c2cccs2)OC1=O | inactive | – | 7 mm | 10 mm | 9 mm | 9 mm | – | inactive | inactive | – | –
12 µg/mL (≈ 61.8 µM) | – | inactive | inactive | – | 25 µg/mL (≈ 129 µM) | – | 25 µg/mL (≈ 129 µM) | – | CC1=CCC(c2cccs2)OC1=O (racemic) | inactive | – | inactive | 7.5 mm | 12 mm | 8 mm | – | – | – | – | 7.11%
– | – | – | – | – | – | – | – | – | Cc1c(C)c2c(c(C)c1O)CC[C@@](C)(CCC[C@H](C)CCC[C@H](C)CCCC(C)C)O2 | – | – | – | – | – | – | – | – | 66.2% | – | –
